This is an account of results in publication PMC11539713 (Malaria Journal, 2024).

Converted amounts (≈) assume the structure as drawn. “And” between values parts separate entries of the source, which are not always exact repeats. Identical values can stand only once. Like-named read-outs stand apart in the source and are kept apart here.

The test system of data set [1] is Pf3D7. The experiment in a line: In vitro drug susceptibility, SYBR Green I fluorometric method, Pf3D7. The settings on record: Plasmodium falciparum. It counts as cell-based. The essentials: (§1)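 Synchronous ring-stage P. falciparum culture at final 0.5% parasitaemia and 2% haematocrit, exposed to test compound. Chloroquine served as positive control and 0.1% DMSO as negative control. Growth was read by SYBR Green I fluorescence. MIC50/MIC90 came from nonlinear regression of log-transformed concentrations, averaged over two independent experiments each run in duplicate.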

Data set [2] deals with PfDd2. The experiment in a line: In vitro drug susceptibility, SYBR Green I fluorometric method, PfDd2. In kind it is cell-based. Conditions: Plasmodium falciparum. In a few lines:
as §1

The nature of data set [3]: Enzyme kinetics of ART metabolism in human liver microsomes. The settings on record: HLMs 0.5 mg/mL; for microsomal CLint: CLint,H, Vmax/Km, 15 min. In kind it is in vitro ADME. Background: Microsomes from liver hold many membrane-bound enzymes, among them those of drug oxidation.
Data set [4] is classed as in vivo, human. Conditions: for fAUC0-t: area under the free plasma concentration–time curve; for fCmax: maximum free plasma concentration. In a few lines:
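Subjects were six healthy non-smoking men, 20–26 y, BMI 20–25 kg/m2. Each received oral test compound 125 mg plus piperaquine 750 mg per dose over two days. Venous blood was drawn 0–48 h, and plasma was stored at −80 °C. Samples were prepared by acetonitrile precipitation with deuterated internal standard and analysed by LC-HRMS. Non-compartmental analysis used observed Cmax/Tmax, AUC0-t by linear trapezoidal rule, and CL/F = dose/AUC0-t.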

Data set [5] in a line: Plasma protein binding by ultrafiltration. In kind it is in vitro ADME. Conditions: human, pooled human plasma.
For data set [6], the system named is Pf3D7. The settings on record: cited from earlier work.
In data set [7] the test system is PfDd2. The settings on record: cited from earlier work.
The conditions of data set [8]: cited from earlier work.
Another data set has as its system CYP3A. Conditions: read-out: Inhibition constant Ki of CYP3A; cited from earlier work.
For data set [9] the following is noted: cited from earlier work. This is another data set of the same source.
The next data set deals with CYP enzymes. The experiment in a line: Enzyme phenotyping with. In kind it is in vitro ADME, human. Conditions: for Effect of inhibitor on formation of ART-M in HLMs: ART 1 μM, HLMs 1 mg/mL, 1 mM 1-ABT, 1 μM ketoconazole.
Setting [10] is: read-out: Antiplasmodial activity (literature data).

The MIC50 is the lowest concentration that inhibits either 50% of growth or 50% of the strains tested, depending on the study. In general, MIC90 refers to an inhibitory concentration at the 90% level, which refers to growth in some studies and to a panel of isolates in others. Low values mean greater potency, high ones weaker potency. The Km is the concentration of substrate that gives half-maximal velocity. One may read the CL/F as the apparent clearance, not corrected for the fraction that reaches the circulation. For orientation: Tmax means the time at which the peak concentration occurs. As a reminder, the half-life is the time in which the quantity being followed falls by half. A low value points to rapid decline. Broadly, the Cmax is the peak of the concentration-time curve. Usually fraction unbound stands for free concentration divided by total concentration. Read a low fraction unbound as extensive binding. For the molecule `C[C@@H]1CC[C@H]2[C@@H](C)C(=O)O[C@@H]3O[C@@]4(C)CC[C@@H]1[C@]32OO4` [ART, Artemisinin], the MIC50 against Pf3D7 [1] is 0.0101 µM (≈ 2.85 ng/mL); against PfDd2 [2], 0.0204 µM (≈ 5.76 ng/mL). The MIC90 against Pf3D7 [1] amounted to 0.0139 ± 0.0005 µM (≈ 3.92 ng/mL); with PfDd2 [2] it was 0.0384 ± 0.0009 µM (≈ 10.8 ng/mL). Further, the results for the microsomal CLint in data set [3] (formation of ART-M) and in [3] (substrate depletion) were 27.6 µL/min/mg and 30.3 µL/min/mg, respectively. Also, in [3] (Km, substrate depletion), the Km at 15 min amounted to 23.8 µM. In addition, the fAUC0-t is given as 155.6 ± 27.6 nmol/L⋅h in data set [4] (Day-1) and 113.0 ± 20.1 nmol/L⋅h in data set [4] (Day-2). Besides, the fCmax was 51.8 nM and 51.8 ± 18.0 nM in data set [4] (Day-1); 43.1 ± 10.5 nM in data set [4] (Day-2). The molecule also gave a CL/F in data set [4] (male, human, plasma, oral, CL/F, Day-1, dose/AUC0-t) of 183 mL/min/kg. In addition, the Tmax in [4] (male, human, plasma, oral, Tmax, Day-1) stood at 1 h. This molecule had a half-life in data set [4] (male, human, plasma, oral, t1/2, Day-1) of 1.7 h. The molecule further gave a Cmax in [4] (male, human, plasma, po, Cmax, after the first oral dose, plasma) of 207 nM. Further, the fraction unbound at 0.6 μM in [5] is 0.251. Besides, the IC50 with Pf3D7 [6] (setting [10]) and in the data set on PfDd2 [7] (setting [10]) was 0.01 to 0.03 µM throughout. In addition, the Bioavailability in data set [8] was ~ 30%. The “Elimination half-life t1/2” value in data set [8] is recorded as ~ 2 h.

`C[C@H]1[C@@H](O)O[C@@H]2O[C@@]3(C)CC[C@H]4[C@H](C)CC[C@@H]1[C@@]24OO3` [dihydroartemisinin]: the MIC50 in the data set with PfDd2 [7] is listed as ~ 1.0 nM.

As for `CCN(CC)CCCC(C)Nc1ccnc2cc(Cl)ccc12` (stereo not shown) [CQ, Chloroquine diphosphate], the MIC50 with Pf3D7 [1] was determined as 0.0106 µM; in the data set with PfDd2 [2], 0.0938 µM. In the data set with Pf3D7 [1], this molecule registered an MIC90 of 0.0163 ± 0.0031 µM. The “MIC50 (reported data)” value was 0.005 to 0.04 µM with Pf3D7 [6] and 0.062 to 0.1354 µM in the data set with PfDd2 [7].

For orientation: Ki means a measure of affinity in units of concentration, obtained from inhibition or displacement. Consider `Clc1ccc2c(N3CCN(CCCN4CCN(c5ccnc6cc(Cl)ccc56)CC4)CC3)ccnc2c1` [piperaquine], for which the Ki in the data set with CYP3A was 0.68 µM. Further, the Plasma protein binding in [9] is 97.4%.

Take `Nn1nnc2ccccc21` [1-ABT]: the “Effect of inhibitor on formation of ART-M in HLMs” value in the data set on CYP enzymes was “completely inhibited”. Also, the “Effect of inhibitor on formation of trace metabolite isomer M1” value in the data set with CYP enzymes (ART in HLMs) is recorded as “inhibited completely”.

In the case of `CC(=O)N1CCN(c2ccc(OCC3COC(Cn4ccnc4)(c4ccc(Cl)cc4Cl)O3)cc2)CC1` (stereo not shown) [ketoconazole], the “Effect of inhibitor on formation of ART-M in HLMs” value in the data set with CYP enzymes is on record as “completely inhibited”.
